Assay results from ChEMBL document CHEMBL1154904 (J Med Chem, 2010).

Tests used:
in vitro [1] = conditions: human, Caco-2
in vitro [2] = conditions: human, Caco-2; remark: listed apart in the source
[3] = Oral bioavailability in rat at 10 mg/kg; assay type: ADME, organism-based; conditions: in vivo
Method in brief: (§1)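 Fasted animals received a single oral dose of 10 mg/kg unless another dose was specified. Half-life was taken from the po profile.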

[4] = Cmax in dog at 10 mg/kg, po; assay type: ADME, organism-based, Canis lupus familiaris; design: dose 10 mg/kg, route oral; conditions: in vivo
Method in brief: (§2)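 Fasted rats or dogs received a single oral dose of 10 mg/kg. Plasma drug levels gave Cmax and oral half-life.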

[5] = Cmax in rat at 10 mg/kg, po; assay type: ADME, organism-based; design: dose 10 mg/kg, route oral; conditions: in vivo
Method in brief: as §2

[6] = Oral bioavailability in dog at 10 mg/kg, po; assay type: ADME, organism-based, Canis lupus familiaris; conditions: in vivo
Method in brief: as §1

Rattus norvegicus [7] = experiment: Plasma concentration in Sprague-Dawley rat electrical current-induced arterial thrombosis model at 0.3 mg/kg, iv administered 5 mins before electrical stimulation for 20 mins; assay type: ADME, organism-based; design: dose 0.3 mg/kg, route intravenous; conditions: in vivo
Method in brief: (§3)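 Anesthetized rats with a carotid Doppler flow probe received 10% solutol vehicle or compound (0.03–1.0 mg/kg) by slow left jugular infusion over 20 min at 0.05 mL/min. Electrical stimulation of the carotid began 5 min into the infusion and lasted 5 min. Occlusion was followed for 30 min; plasma drug levels were related to aPTT.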

[8] = Plasma concentration in mongrel dog arterio-venous shunt model of thrombosis at 3 mg/kg, po after 1 hr; assay type: ADME, organism-based, Canis lupus familiaris; design: dose 3 mg/kg, route oral
Method in brief: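 Adult mongrel dogs of either sex (13.2–14.5 kg) were dosed orally at 3 mg/kg. After a 1 h observation period they were anesthetized with pentobarbital (35 mg/kg iv). Plasma taken at the 1 h time point was assayed for drug concentration and aPTT.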

[9] = Tmax in healthy human at 4 to 500 mg po; conditions: in vivo
[10] = Apparent volume of distribution with respect to bioavailability in healthy human at 100 to 500 […]; assay type: ADME, organism-based; conditions: in vivo, in the assay text read “100 to 500 mg” for “100 to 500 mg/kg”, read-out: Vc/F
Method in brief: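 Double-blind, placebo-controlled single oral solution doses (4–500 mg) in healthy fasted (≥10 h) males: six drug and two placebo subjects per cohort, given with 200 mL water. Venous blood was taken predose and at 0.5–48 h for plasma levels. aPTT was recorded in seconds and as a ratio to individual −1 h baseline.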

[11] = Plasma concentration in Sprague-Dawley rat deep vein thrombosis model at 10 mg/kg, po measured after 70 mins post; assay type: ADME, organism-based; design: dose 10 mg/kg, route oral
Method in brief: (§4)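 For oral dosing, compound at 10, 30 or 50 mg/kg was solubilized in 0.5% methocel (5 mL/kg) and given by oral dosing tube. Rats were anesthetized 45 min after dosing, followed by the venous thrombus procedure. Blood was sampled at study termination for plasma drug concentration and coagulation times.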

[12] = Plasma concentration in Sprague-Dawley rat deep vein thrombosis model at 1 mg/kg, iv administered for 45 mins measured after 30 mins post dose; assay type: ADME, organism-based; design: dose 1 mg/kg, route intravenous
Method in brief: (§5)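 Rats received vehicle (solutol 10% and D5W) or compound by jugular vein infusion over 45 min at 0.04 mL/min, to total cumulative doses of 0.1, 0.3 or 1.0 mg/kg. Thrombus formation in the vena cava began at 30 min of infusion. Blood was drawn from a carotid catheter at the end of the experiment for coagulation times and plasma drug concentration.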

[13] = Plasma concentration in Sprague-Dawley rat deep vein thrombosis model at 0.1 mg/kg, iv administered for 45 mins measured after 30 mins post dose; assay type: ADME, organism-based; design: dose 0.1 mg/kg, route intravenous
Method in brief: as §5

[14] = Plasma concentration in Sprague-Dawley rat deep vein thrombosis model at 50 mg/kg, po measured after 70 mins post; assay type: ADME, organism-based; design: dose 50 mg/kg, route oral
Method in brief: as §4

[15] = Plasma concentration in Sprague-Dawley rat deep vein thrombosis model at 30 mg/kg, po measured after 70 mins post; assay type: ADME, organism-based; design: dose 30 mg/kg, route oral
Method in brief: as §4

[16] = Plasma concentration in Sprague-Dawley rat deep vein thrombosis model at 0.3 mg/kg, iv administered for 45 mins measured after 30 mins post dose; assay type: ADME, organism-based; design: dose 0.3 mg/kg, route intravenous
Method in brief: as §5

[17] = Cmax in rat at 30 mg/kg, po; assay type: ADME, organism-based; design: dose 30 mg/kg, route oral; conditions: in vivo
Method in brief: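 Rats were fasted and given a single oral dose of 30 mg/kg. Cmax was taken from plasma drug concentrations.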

Rattus norvegicus [18] = experiment: Plasma concentration in Sprague-Dawley rat electrical current-induced arterial thrombosis model at 1 mg/kg, iv administered 5 mins before electrical stimulation for 20 mins; assay type: ADME, organism-based; design: dose 1 mg/kg, route intravenous; conditions: in vivo
Method in brief: as §3

Compound: CCc1ccc(CCNc2ncc(C)n(CC(=O)NCCONC(=N)N)c2=O)cc1
- Papp B→A (in vitro [1]): 10.3 ×10⁻⁶ cm/s
- Papp A→B (in vitro [2]): 0.29 ×10⁻⁶ cm/s

Compound: Cc1cnc(NCCc2ccc(F)cc2F)c(=O)n1CC(=O)NCCONC(=N)N
- Papp B→A (in vitro [1]): 1.91 ×10⁻⁶ cm/s
- Papp A→B (in vitro [2]): 0.5 ×10⁻⁶ cm/s

Compound: Cc1cnc(NCCc2ccc(F)cc2)c(=O)n1CC(=O)NCCONC(=N)N
- Papp B→A (in vitro [1]): 1.48 ×10⁻⁶ cm/s
- Papp A→B (in vitro [2]): 0.55 ×10⁻⁶ cm/s

Compound: Cc1cnc(NCC(c2ccccc2)c2ccccc2)c(=O)n1CC(=O)NCCONC(=N)N
- Papp B→A (in vitro [1]): 13 ×10⁻⁶ cm/s
- Papp A→B (in vitro [2]): 0.14 ×10⁻⁶ cm/s

Compound: Cc1cnc(NCCc2ccc3c(c2)CCC3)c(=O)n1CC(=O)NCCONC(=N)N
- Papp B→A (in vitro [1]): 4.29 ×10⁻⁶ cm/s
- Papp A→B (in vitro [2]): 0.67 ×10⁻⁶ cm/s

Compound: N=C(N)NOCCNC(=O)Cn1c(Cl)cnc(NCC(F)(F)c2ccccc2)c1=O
- bioavailability [3]: 9%
- Papp B→A (in vitro [1]): 3.04 ×10⁻⁶ cm/s
- Papp A→B (in vitro [2]): 0.5 ×10⁻⁶ cm/s
- Cmax [4]: 1600 nM
- Cmax [5]: 200 nM
- bioavailability [6]: 60%

Compound: Cc1cnc(NCC(F)(F)c2ccccc2)c(=O)n1CC(=O)NCCONC(=N)N
- bioavailability [3]: 23%
- concentration (Rattus norvegicus [7]): 120 nM
- concentration at 1 h [8]: 870 nM
- Papp B→A (in vitro [1]): 6.45 ×10⁻⁶ cm/s
- Tmax [9]: 1.25 h
- Papp A→B (in vitro [2]): 1.37 ×10⁻⁶ cm/s
- Vd/F [10]: 530 L
- concentration at 70 min [11]: 100 nM
- Cmax [4]: 5700 nM
- concentration at 0.5 h [12]: 800 nM
- concentration at 0.5 h [13]: 310 nM
- concentration at 70 min [14]: 730 nM
- bioavailability [6]: 103%
- concentration at 70 min [15]: 760 nM
- concentration at 0.5 h [16]: 540 nM
- Cmax [17]: 3300 nM
- concentration (Rattus norvegicus [18]): 310 nM

Compound: N#Cc1cnc(NCC(F)(F)c2ccccc2)c(=O)n1CC(=O)NCCON=C(N)N
- bioavailability [3]: 11%
- concentration (Rattus norvegicus [7]): 85 nM
- concentration at 1 h [8]: 480 nM
- Papp B→A (in vitro [1]): 2.26 ×10⁻⁶ cm/s
- Papp A→B (in vitro [2]): 0.5 ×10⁻⁶ cm/s
- Cmax [4]: 3300 nM
- Cmax [5]: 200 nM
- bioavailability [6]: 57%
- concentration (Rattus norvegicus [18]): 380 nM

Compound: Cc1ccc(CCNc2ncc(C)n(CC(=O)N(C)CCON=C(N)N)c2=O)cc1
- Papp B→A (in vitro [1]): 0.6 ×10⁻⁶ cm/s
- Papp A→B (in vitro [2]): 0.27 ×10⁻⁶ cm/s

Compound: Cc1cnc(NCCc2ccc(F)c(F)c2)c(=O)n1CC(=O)NCCONC(=N)N
- Papp B→A (in vitro [1]): 1.84 ×10⁻⁶ cm/s
- Papp A→B (in vitro [2]): 0.92 ×10⁻⁶ cm/s

Compound: Cc1cnc(NCCc2cccc3ccccc23)c(=O)n1CC(=O)NCCON=C(N)N
- Papp B→A (in vitro [1]): 11.8 ×10⁻⁶ cm/s
- Papp A→B (in vitro [2]): 0.32 ×10⁻⁶ cm/s
